From ChEMBL document CHEMBL2331546, “The structure of anthracycline derivatives determines their subcellular localization and cytotoxic activity” (ACS Med Chem Lett, 2013)
Activity calls are given as the source filed them. No cut-off for these calls is given here.

What was measured:
[1] = Cytotoxicity against mouse DA-3 cells after 24 hrs by XTT assay; type: functional, cell-based; conditions: DA-3, 24 h
Procedure, shortened: (§1)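 Cells seeded at ~5 × 10^3 per well, exposed to drug at concentrations up to 60 μM for 24 h; viability read by XTT assay and IC50 values derived.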

[2] = Displacement of SYBR from phage lambda DNA by FID assay; parameters: species or system Enterobacteria phage lambda
Procedure, shortened: (§2)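 Run at 37 °C; each well held 500 ng phage lambda DNA (48 Kb) with either SYBR safe (final dilution 1:10000) or YOYO-1 (one dye molecule per 40 base pairs) and test compound at up to 40 μM; dye fluorescence displacement gave IC50.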

[3] = Cellular uptake in mouse DA-3 cell cytoplasm at 10 uM after 30 mins by confocal microscopic analysis; type: ADME, cell-based; conditions: da-3, 0.5 h
[4] = Cellular uptake in mouse DA-3 cell mitochondria at 10 uM after 30 mins by mitotracker red staining-based confocal microscopic analysis; type: ADME; conditions: da-3, 0.5 h
[5] = Cellular uptake in mouse DA-3 cell lysosome at 10 uM after 30 mins by LysoTracker red staining-based confocal microscopic analysis relative to control; type: ADME; conditions: da-3, 0.5 h
[6] = test system: MCF7; test: Cytotoxicity against human MCF7 cells after 24 hrs by XTT assay; type: functional, cell-based; conditions: MCF7, 24 h; procedure, shortened: as §1
[7] = test system: SK-OV-3; test: Cytotoxicity against human SKOV3 cells after 24 hrs by XTT assay; type: functional, cell-based; conditions: SK-OV-3, 24 h; procedure, shortened: as §1
[8] = Cytotoxicity against human ES2 cells after 24 hrs by XTT assay; type: functional, cell-based; conditions: ES-2, 24 h; procedure, shortened: as §1
[9] = Displacement of YOYO1 from phage lambda DNA by FID assay; parameters: species or system Enterobacteria phage lambda; procedure, shortened: as §2
[10] = test system: DA-3; test: Cytotoxicity against mouse DA-3 cells assessed as reduction in cell viability at 20 uM after 60 mins by XTT assay; type: functional, cell-based
Procedure, shortened: (§3)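 DA3 cells incubated with 20 μM anthracycline; XTT viability measured after 60, 120 and 180 min of incubation; percentage cell death expressed relative to untreated control cells (set as 100% viability).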

[11] = (§4) Cytotoxicity against mouse DA-3 cells assessed as reduction in cell viability at 20 uM after 180 mins by XTT assay relative to control; type: functional; procedure, shortened: as §3
[12] = Cellular uptake in mouse DA-3 cell nucleus at 10 uM after 30 mins by DRAQ5 deep red staining-based confocal microscopic analysis relative to control; type: ADME; conditions: da-3, 0.5 h
[13] = test system: Enterobacteria phage lambda; test: Ratio of idarubicin IC50 to compound IC50 for displacement of YOYO1 from phage lambda DNA
[14] = test system: DA-3; test: Cytotoxicity against mouse DA-3 cells assessed as reduction in cell viability at 20 uM by XTT assay; type: functional, cell-based; procedure, shortened: as §3
[15] = test system: Enterobacteria phage lambda; test: Ratio of doxorubicin IC50 to compound IC50 for displacement of SYBR from phage lambda DNA
[16] = test system: Enterobacteria phage lambda; test: Ratio of idarubicin IC50 to compound IC50 for displacement of SYBR from phage lambda DNA
[17] = Cellular uptake in mouse DA-3 cell lysosome at 10 uM after 30 mins by LysoTracker green staining-based confocal microscopic analysis relative to control; type: ADME; conditions: da-3, 0.5 h
[18] = Cellular uptake in mouse DA-3 cell lysosome at 10 uM after 10 hrs by LysoTracker green staining-based confocal microscopic analysis; type: ADME; conditions: da-3, 10 h
[19] = Cytotoxicity against mouse DA-3 cells assessed as reduction in cell viability at 20 uM after 6 hrs by XTT assay relative to control; type: functional
[20] = Cellular uptake in mouse DA-3 cell nucleus at 10 uM after 10 hrs by DRAQ5 deep red staining-based confocal microscopic analysis; type: ADME; conditions: da-3, 10 h
[21] = test system: DA-3; test: as §4; type: functional; procedure, shortened: as §3
[22] = Cellular uptake in mouse DA-3 cell mitochondria at 10 uM after 10 hrs by mitotracker red staining-based confocal microscopic analysis; type: ADME; conditions: da-3, 10 h

SMILES | IC50 [1] [µM] | IC50 [2] [µM] | Drug uptake [3] | Drug uptake [4] | Drug uptake [5] [%] | IC50 [6] [µM] | IC50 [7] [µM] | IC50 [8] [µM] | IC50 [9] [µM] | Activity [10] | Activity [11] [%] | Drug uptake [12] | Ratio IC50 [13] | Drug uptake [17] [%] | further results
C[C@@H]1O[C@@H](OCc2cc(O)c3c(c2)C(=O)c2cccc(O)c2C3=O)C[C@H](N)[C@H]1O | 7.9 | > 40 | Active | Not Active | 67.12 | 23.6 | 11.1 | 6.8 | > 40 | Active | 100 | Not Active |  |  | 
Cc1c(O)c2c(c(O)c1CO[C@H]1C[C@H](N)[C@@H](O)[C@H](C)O1)C(=O)c1ccccc1C2=O | 17.5 | > 40 | Active | Not Active | 84.48 | 17.2 | 16.3 | 17.7 | > 40 |  |  | Not Active |  |  | 
CC(=O)[C@]1(O)Cc2c(O)c3c(c(O)c2[C@@H](O[C@H]2C[C@H](N)[C@H](O)[C@H](C)O2)C1)C(=O)c1ccccc1C3=O [IDARUBICIN] | 2.3 | 0.89 |  | Not Active |  | 7.3 | 4.5 | 3.2 | 1.97 |  |  |  | 3 | 83.2 | Activity [14]: Active; Ratio IC50 [15]: 5; Ratio IC50 [16]: 5
COc1cccc2c1C(=O)c1c(O)c3c(c(O)c1C2=O)C[C@@](O)(C(=O)CO)C[C@@H]3O[C@H]1C[C@H](N)[C@H](O)[C@H](C)O1 [DOXORUBICIN] | 4 | 0.73 |  | Not Active |  | > 60 | 55.7 | > 60 | 0.6 |  |  | 41.43% | 3 | 27.55 | Drug uptake [18]: Active; Activity [19]: 12%; Drug uptake [20]: Active; Activity [21]: inactive; Drug uptake [22]: Active
COc1cccc2c1C(=O)c1c(O)c3c(c(O)c1C2=O)C[C@@](O)(C(C)=O)C[C@@H]3O[C@H]1C[C@H](N)[C@H](O)[C@H](C)O1 [DAUNORUBICIN] | 1.9 | 0.14 |  |  |  | 33.9 | 20.6 | 25.5 | 0.84 | Active | 80 | Not Active |  | 83.19 | 
